Results as given in ChEMBL document CHEMBL1154950, “Biochemical analysis of cellular target of S-trityl-L-cysteine derivatives using affinity matrix” (Bioorg Med Chem Lett, 2010).
Calls of active or inactive are those of the source. The calls are words filed in the database; no cut-off is given here.

Columns and labels:
Type in all cases: cell-based
Settings in all cases: HCT-116
[1] = target: T1, Kinesin-like protein KIF11 (Homo sapiens) (UniProt P52732); test: Inhibition of affinity bead (R)-2-Amino-N-{2-[2-(2-amino-ethoxy)-ethoxy]-ethyl}-3-[(4-methoxy-phenyl)-diphenyl-methylsulfanyl]-propionamide binding to KSP in human HCT116 cells pretreated for 3 hrs by Western blot analysis
T1 sequence (whole entry): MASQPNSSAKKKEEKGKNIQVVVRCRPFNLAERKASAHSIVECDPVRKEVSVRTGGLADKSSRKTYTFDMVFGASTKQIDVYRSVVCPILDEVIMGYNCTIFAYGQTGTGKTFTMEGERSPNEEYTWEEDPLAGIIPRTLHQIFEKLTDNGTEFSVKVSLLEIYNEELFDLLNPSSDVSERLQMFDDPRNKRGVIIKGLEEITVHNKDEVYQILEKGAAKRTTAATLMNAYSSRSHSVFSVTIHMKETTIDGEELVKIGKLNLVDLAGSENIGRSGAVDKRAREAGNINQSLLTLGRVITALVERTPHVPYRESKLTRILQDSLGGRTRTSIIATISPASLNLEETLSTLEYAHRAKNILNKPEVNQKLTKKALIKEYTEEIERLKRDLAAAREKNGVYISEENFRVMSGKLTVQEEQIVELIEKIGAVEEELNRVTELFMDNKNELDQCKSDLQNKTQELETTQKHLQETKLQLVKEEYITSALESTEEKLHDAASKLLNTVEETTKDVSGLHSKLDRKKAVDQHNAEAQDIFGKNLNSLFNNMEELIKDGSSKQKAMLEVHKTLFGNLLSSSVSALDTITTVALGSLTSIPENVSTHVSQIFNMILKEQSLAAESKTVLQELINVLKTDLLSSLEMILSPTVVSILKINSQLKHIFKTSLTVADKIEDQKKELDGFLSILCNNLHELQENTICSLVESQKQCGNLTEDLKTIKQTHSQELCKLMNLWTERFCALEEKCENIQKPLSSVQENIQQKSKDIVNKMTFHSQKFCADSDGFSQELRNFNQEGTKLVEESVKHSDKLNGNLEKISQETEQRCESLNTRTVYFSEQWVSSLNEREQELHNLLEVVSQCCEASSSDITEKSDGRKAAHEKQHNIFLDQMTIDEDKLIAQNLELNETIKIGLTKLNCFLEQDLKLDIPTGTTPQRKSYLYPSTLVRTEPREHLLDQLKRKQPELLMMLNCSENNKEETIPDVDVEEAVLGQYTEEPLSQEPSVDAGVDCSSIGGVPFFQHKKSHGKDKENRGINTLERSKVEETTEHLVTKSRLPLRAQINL

[2] = target: T1, Kinesin-like protein KIF11 (Homo sapiens); test: Displacement of affinity bead (R)-2-Amino-N-{2-[2-(2-amino-ethoxy)-ethoxy]-ethyl}-3-[(4-methoxy-phenyl)-diphenyl-methylsulfanyl]-propionamide from KSP in human HCT116 cells after 2 hrs by Western blot analysis
Outline: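 This is a cell-free competition assay. Drug-immobilized or ethanolamine control beads were washed and resuspended in binding buffer containing DMSO or compound in DMSO. They were rotated for 2 h at 4 °C with 50 mg/mL BSA and 8 mg/mL HCT116 cytoplasmic extract (freeze–thaw lysate). Beads were washed three times, and KSP on the beads and in the supernatant was assessed by anti-KSP Western blot.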

[3] = target: T1, Kinesin-like protein KIF11 (Homo sapiens); test: Competitive inhibition of affinity bead (R)-2-Amino-N-{2-[2-(2-amino-ethoxy)-ethoxy]-ethyl}-3-[(4-methoxy-phenyl)-diphenyl-methylsulfanyl]-propionamide binding to KSP in human HCT116 cells at 10 umol/L pretreated for 3 hrs by Western blot analysis
[4] = target: T1, Kinesin-like protein KIF11 (Homo sapiens); test: Competitive inhibition of affinity bead (R)-2-Amino-N-{2-[2-(2-amino-ethoxy)-ethoxy]-ethyl}-3-[(4-methoxy-phenyl)-diphenyl-methylsulfanyl]-propionamide binding to KSP in human HCT116 cells at >30 umol/L pretreated for 3 hrs by Western blot analysis

N[C@@H](CSC(c1ccccc1)c1ccccc1)C(=O)O
inhibition [1]: inactive | Activity [2]: inactive

N[C@@H](CSC(c1ccccc1)(c1ccccc1)c1ccc(C(F)(F)F)cc1)C(=O)O
Activity [3]: Active | inhibition [1]: Active | Activity [2]: Dose-dependent effect

CC1(C)CC(=O)C2=C(C1)NC(=S)NC2c1cccc(O)c1 (stereo not drawn)
Activity [3]: Active

NS(=O)(=O)Nc1ccc(-c2ccc(C(F)(F)F)cn2)cc1
Activity [3]: inactive | Activity [4]: Active
